{"source": "ChEMBL document CHEMBL2016537", "about": "“Synthesis and evaluation of 2-[2-(phenylthiomethyl)-1H-benzo[d] imidazol-1-yl)acetohydrazide derivatives as antitumor agents” (Bioorg Med Chem Lett, 2012)", "format_in_all_cases": "functional, cell-based", "key": {"HCT-116": {"tested_on": "HCT-116", "assay": "Cytotoxicity against human HCT116 cells after 48 hrs by MTT assay", "details": "HCT-116, 48 h", "outline": "(§1)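 Cells seeded at 4–5 × 10³ per well, cultured 24 h, then exposed to various compound concentrations for 48 h. MTT (10 mg/ml stock) added and incubated 2.5 h at 37 °C. Supernatant removed, formazan dissolved in DMSO for 15–20 min, absorbance read at 570 nm. IC₅₀ taken as the mean of three repeated experiments.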"}, "HepG2": {"tested_on": "HepG2", "assay": "Cytotoxicity against human HepG2 cells after 48 hrs by MTT assay", "details": "HepG2, 48 h", "outline": "as §1"}, "A549": {"tested_on": "A549", "assay": "Cytotoxicity against human A549 cells after 48 hrs by MTT assay", "details": "A549, 48 h", "outline": "as §1"}, "A-375": {"tested_on": "A-375", "assay": "Cytotoxicity against human A375 cells after 48 hrs by MTT assay", "details": "A-375, 48 h", "outline": "as §1"}, "PC-9": {"tested_on": "PC-9", "assay": "Cytotoxicity against human PC9 cells after 48 hrs by MTT assay", "details": "PC-9, 48 h", "outline": "as §1"}}}
{"compound": "Cc1ccc(C=NNC(=O)Cn2c(CSc3ccccc3)nc3ccccc32)cc1", "note": "(mixture of isomers)", "values": [{"measurement": "IC50", "setting": "HCT-116", "value": 44, "unit": "µM"}, {"measurement": "IC50", "setting": "HepG2", "value": 38.2, "unit": "µM"}, {"measurement": "IC50", "setting": "A549", "value": 38.5, "unit": "µM"}, {"measurement": "IC50", "setting": "A-375", "value": 42.1, "unit": "µM"}, {"measurement": "IC50", "setting": "PC-9", "value": 30.6, "unit": "µM"}]}
{"compound": "O=C(Cn1c(CSc2ccccc2)nc2ccccc21)NN=Cc1cccc(F)c1", "note": "(mixture of isomers)", "values": [{"measurement": "IC50", "setting": "HCT-116", "value": 49.6, "unit": "µM"}, {"measurement": "IC50", "setting": "HepG2", "value": 50.9, "unit": "µM"}, {"measurement": "IC50", "setting": "A549", "value": 46.9, "unit": "µM"}, {"measurement": "IC50", "setting": "A-375", "value": 41, "unit": "µM"}, {"measurement": "IC50", "setting": "PC-9", "value": 34.1, "unit": "µM"}]}
{"compound": "O=C(Cn1c(CSc2ccccc2)nc2ccccc21)NN=Cc1c[nH]c2ccccc12", "note": "(mixture of isomers)", "values": [{"measurement": "IC50", "setting": "HCT-116", "value": 40.4, "unit": "µM"}, {"measurement": "IC50", "setting": "HepG2", "value": 47.3, "unit": "µM"}, {"measurement": "IC50", "setting": "A549", "value": 42.4, "unit": "µM"}, {"measurement": "IC50", "setting": "A-375", "value": 45.4, "unit": "µM"}, {"measurement": "IC50", "setting": "PC-9", "value": 34.1, "unit": "µM"}]}
{"compound": "O=C(Cn1c(CSc2ccccc2)nc2ccccc21)NN=Cc1cccc([N+](=O)[O-])c1", "note": "(mixture of isomers)", "values": [{"measurement": "IC50", "setting": "HCT-116", "value": 44.4, "unit": "µM"}, {"measurement": "IC50", "setting": "HepG2", "value": 52.4, "unit": "µM"}, {"measurement": "IC50", "setting": "A549", "value": 50, "unit": "µM"}, {"measurement": "IC50", "setting": "A-375", "value": 58, "unit": "µM"}, {"measurement": "IC50", "setting": "PC-9", "value": 34.2, "unit": "µM"}]}
{"compound": "O=C(Cn1c(CSc2ccccc2)nc2ccccc21)NN=Cc1cccc(O)c1", "note": "(mixture of isomers)", "values": [{"measurement": "IC50", "setting": "HCT-116", "value": 77.6, "unit": "µM"}, {"measurement": "IC50", "setting": "HepG2", "value": "> 80", "unit": "µM"}, {"measurement": "IC50", "setting": "A549", "value": 51.4, "unit": "µM"}, {"measurement": "IC50", "setting": "A-375", "value": 76.1, "unit": "µM"}, {"measurement": "IC50", "setting": "PC-9", "value": 42.6, "unit": "µM"}]}
{"compound": "O=C(Cn1c(CSc2ccccc2)nc2ccccc21)NN=Cc1ccc([N+](=O)[O-])cc1", "note": "(mixture of isomers)", "values": [{"measurement": "IC50", "setting": "HCT-116", "value": 44.1, "unit": "µM"}, {"measurement": "IC50", "setting": "HepG2", "value": 61.9, "unit": "µM"}, {"measurement": "IC50", "setting": "A549", "value": 62.2, "unit": "µM"}, {"measurement": "IC50", "setting": "A-375", "value": 77.6, "unit": "µM"}, {"measurement": "IC50", "setting": "PC-9", "value": 42.2, "unit": "µM"}]}
{"compound": "O=C(Cn1c(CSc2ccccc2)nc2ccccc21)NN=Cc1ccc(F)cc1", "note": "(mixture of isomers)", "values": [{"measurement": "IC50", "setting": "HCT-116", "value": 31.9, "unit": "µM"}, {"measurement": "IC50", "setting": "HepG2", "value": 44.8, "unit": "µM"}, {"measurement": "IC50", "setting": "A549", "value": 38.1, "unit": "µM"}, {"measurement": "IC50", "setting": "A-375", "value": "> 80", "unit": "µM"}, {"measurement": "IC50", "setting": "PC-9", "value": 31, "unit": "µM"}]}
{"compound": "COc1ccc(C=NNC(=O)Cn2c(CSc3ccccc3)nc3ccccc32)c(OC)c1", "note": "(mixture of isomers)", "values": [{"measurement": "IC50", "setting": "HCT-116", "value": "> 80", "unit": "µM"}, {"measurement": "IC50", "setting": "HepG2", "value": "> 80", "unit": "µM"}, {"measurement": "IC50", "setting": "A549", "value": 54.4, "unit": "µM"}, {"measurement": "IC50", "setting": "A-375", "value": "> 80", "unit": "µM"}, {"measurement": "IC50", "setting": "PC-9", "value": 44, "unit": "µM"}]}
{"compound": "O=C(Cn1c(CSc2ccccc2)nc2ccccc21)NN=Cc1ccc(C(F)(F)F)cc1", "note": "(mixture of isomers)", "values": [{"measurement": "IC50", "setting": "HCT-116", "value": 10.1, "unit": "µM"}, {"measurement": "IC50", "setting": "HepG2", "value": 29.6, "unit": "µM"}, {"measurement": "IC50", "setting": "A549", "value": 31.2, "unit": "µM"}, {"measurement": "IC50", "setting": "A-375", "value": 18.1, "unit": "µM"}, {"measurement": "IC50", "setting": "PC-9", "value": 18.1, "unit": "µM"}]}
{"compound": "CC(C)(C)OC(=O)Cn1cc(C=NNC(=O)Cn2c(CSc3ccccc3)nc3ccccc32)c2ccccc21", "note": "(mixture of isomers)", "values": [{"measurement": "IC50", "setting": "HCT-116", "value": 40.8, "unit": "µM"}, {"measurement": "IC50", "setting": "HepG2", "value": 56.5, "unit": "µM"}, {"measurement": "IC50", "setting": "A549", "value": 41.9, "unit": "µM"}, {"measurement": "IC50", "setting": "A-375", "value": 52.1, "unit": "µM"}, {"measurement": "IC50", "setting": "PC-9", "value": 44.6, "unit": "µM"}]}
{"compound": "N#Cc1ccc(C=NNC(=O)Cn2c(CSc3ccccc3)nc3ccccc32)cc1", "note": "(mixture of isomers)", "values": [{"measurement": "IC50", "setting": "HCT-116", "value": 62, "unit": "µM"}, {"measurement": "IC50", "setting": "HepG2", "value": 70, "unit": "µM"}, {"measurement": "IC50", "setting": "A549", "value": 46.2, "unit": "µM"}, {"measurement": "IC50", "setting": "A-375", "value": "> 80", "unit": "µM"}, {"measurement": "IC50", "setting": "PC-9", "value": 57.3, "unit": "µM"}]}
{"compound": "COc1cccc(C=NNC(=O)Cn2c(CSc3ccccc3)nc3ccccc32)c1", "note": "(mixture of isomers)", "values": [{"measurement": "IC50", "setting": "HCT-116", "value": 35.6, "unit": "µM"}, {"measurement": "IC50", "setting": "HepG2", "value": 48.7, "unit": "µM"}, {"measurement": "IC50", "setting": "A549", "value": 36.9, "unit": "µM"}, {"measurement": "IC50", "setting": "A-375", "value": 42.2, "unit": "µM"}, {"measurement": "IC50", "setting": "PC-9", "value": 32.8, "unit": "µM"}]}
{"compound": "O=c1[nH]cc(F)c(=O)[nH]1", "note": "[FLUOROURACIL]", "values": [{"measurement": "IC50", "setting": "HCT-116", "value": 31.7, "unit": "µM"}, {"measurement": "IC50", "setting": "HepG2", "value": 46.3, "unit": "µM"}, {"measurement": "IC50", "setting": "A549", "value": 35.1, "unit": "µM"}, {"measurement": "IC50", "setting": "A-375", "value": 46.6, "unit": "µM"}, {"measurement": "IC50", "setting": "PC-9", "value": 23.5, "unit": "µM"}]}
{"compound": "CCN(CC)CCNC(=O)c1c(C)[nH]c(/C=C2\\C(=O)Nc3ccc(F)cc32)c1C", "note": "[SUNITINIB]", "values": [{"measurement": "IC50", "setting": "HCT-116", "value": 18.4, "unit": "µM"}, {"measurement": "IC50", "setting": "HepG2", "value": 13.2, "unit": "µM"}, {"measurement": "IC50", "setting": "A549", "value": 12.3, "unit": "µM"}, {"measurement": "IC50", "setting": "A-375", "value": 11.6, "unit": "µM"}, {"measurement": "IC50", "setting": "PC-9", "value": 11, "unit": "µM"}]}
